From PubChem BioAssay
This is a sample that favours compounds with a hit; in the whole collection about 4.3% have one here.
STAT3 activator: activators of IL-6 induced STAT3 signaling | U3A cells, IL-6 STAT3-luciferase reporter, luminescence; 100% = signal with IL-6 EC80 alone | activation (% of control), % at 5.6 µM | 190,000 compounds, 0.91% hits | AID 871;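 active means activation above the screen-wide mean of compound activation plus 3 SD, cut at about 130% in these data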;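 further: 0% = background luminescence of wells with medium and substrate only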
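system = STAT3-luciferase reporter U3A cells | reagent = IL-6 stimulus at 33 ng/mL final | timing = 1 h compound pre-exposure, 6 h IL-6 stimulation, 37 °C | measured by = luminescence | evaluation = % activation versus median of IL-6-stimulated wells | control set = IL-6-only wells as 100% reference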
STAT3 blocker: STAT3 signaling inhibition | inhibition, % at 5.5 µM | 190,000 compounds, 0.89% hits | U3A cells, IL-6 STAT3-luciferase reporter, luminescence; host cell line lacks STAT1;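 active means inhibition above the mean inhibition across all screened compounds plus 3 SD, cut at about 44% in these data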;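 further: 0% = DMSO only wells and 100% = 100 µM nifuroxazide control wells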
STAT1 activator: activators of IFN-gamma induced STAT1 signaling; NIH 3T3 STAT1-luciferase reporter, luminescence; 100% = IFN-gamma alone, no compound; activation (% of control), % at 5.5 µM; 200,000 compounds, 2.6% hits;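 active means activation above the screen-wide mean activation plus 3 SD, cut at about 130% in these data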;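 further: raw ratio to IFN-gamma control signal so 100% means no change and 0% no light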
STAT1 inh: reduces IFN-gamma driven STAT1 reporter signal | AID 920 | NIH 3T3 STAT1-luciferase reporter, luminescence | inhibition, % at 5.5 µM | 200,000 compounds, 0.35% hits;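 active means inhibition above a set limit, the mean inhibition across all tested compounds plus 3 SD, cut at about 34% in these data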;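 further: 0% = IFN-gamma with DMSO and 100% = IFN-gamma with 300 µM nifuroxazide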
Active calls of the source: *.

SMILES	STAT3 activator	STAT3 blocker	STAT1 activator	STAT1 inh
Cc1ccc2c(=O)c(C(=O)NCc3cccs3)c[nH]c2c1	96	8	114	-16
CNCc1ccccc1OCc1ccc(F)cc1	93	10	100	-3
CCOc1ccc2nc(NC(=O)C3CCCO3)sc2c1 (centres undefined)	81	25	140*	-46
O=C1c2cccc3c(N4CCCCC4)ccc(c23)C(=O)N1CCO	95	12	131*	-35
O=C(CSc1nc2ccccc2c(=O)[nH]1)c1ccc(O)c(O)c1	99	8	97	4
O=C(N/N=C/c1ccc(OCc2ccccc2)cc1)c1cccs1	110	-9	140*	-45
Nc1ccc(-c2cn3cccnc3n2)cc1	92	15	115	-19
COc1ccc(OC)c(/C=C/C(=O)Nc2ccc3c(c2)CCC3)c1	96	1	106	-7
COc1cc(/C=N/Nc2nc3ccccc3s2)ccc1OC(=O)c1ccccc1F	119	-27	106	-4
Cc1cccc(NC(=O)c2ccc([N+](=O)[O-])o2)c1C	74	36	102	-5
Cc1ccc(NC(=O)c2ccc([N+](=O)[O-])o2)cc1C	76	32	148*	-56
Cc1ccc(-c2cc(C(F)F)n3ncc(C(=O)Nc4ccc(S(=O)(=O)Nc5ccccc5C)cc4)c3n2)cc1	104	5	106	-1
Cn1ccnc1SCC(=O)c1ccc2ccccc2c1	101	-1	146*	-49
Cc1ccc(NC(=O)n2ccc(-c3ccc(-n4ccnc4)cc3)n2)cc1	109	-7	135*	-39
O=C(c1nc2ccccn2c1CNCCCn1cccn1)N1CCCC1	104	8	102	-4
O=C(CC(c1ccccc1)c1ccccc1)Nc1ccc(Cl)cn1	106	-4	94	6
CCCNC(=O)C(=O)N/N=C/c1ccc(OCc2ccccc2)cc1	101	1	102	-4
CC1=N/C(=C/c2cccnc2)C(=O)O1	94	9	96	4
O=C(Nc1ccccc1)n1cc(-c2ccccn2)c(N2CCOCC2)n1	133*	-36	99	0
CCC(=O)Nc1ccc(C(=O)NNC(=O)c2ccccc2)cc1	95	9	107	-10
Cc1ccsc1/C=N/NC(=O)c1c[nH]c2ccccc12	127	-22	126	-28
C#CCOCCOCCOCCNc1nc(N2CCN(C(=O)Cn3cc(CC(C)O)nn3)CC2)nc(N2CCN(C(=O)[C@H](C)n3cc(CCCN=C(N)N)nn3)CC2)n1 (some centres undefined)	97	1	98	3
O=c1[nH]ncc(N2CCN(Cc3ccccc3)CC2)c1Cl	102	0	96	3
Cc1cc(NC(=O)CSC2=Nc3ccccc3C3=NC(Cc4ccccc4)C(=O)N23)n[nH]1 (centres undefined)	99	5	102	-2
Cc1cc(OC(=O)c2ccccc2Br)cc(=O)n1C	83	26	65	39*
SMILES	STAT3 activator	STAT3 blocker	STAT1 activator	STAT1 inh
CC1(C)CC(c2nc(-c3ccc(Br)cc3)cs2)CCS1 (centres undefined)	100	-5	93	8
CNc1nnc(-c2cc3ccccc3oc2=O)s1	83	21	143*	-47
COc1cc(/C=N/Nc2nn3cnnc3c3ccccc23)ccc1O	51	58*	67	36*
CC(C)c1ccc(-c2nnc(N)s2)cc1	96	8	133*	-37
CC/C(=N/NC(=O)c1ccc(Br)o1)c1ccc(Cl)cc1	111	-8	131*	-35
CNC(=S)N/N=C/c1cccc(OCc2ccccc2F)c1	96	2	132*	-36
Cc1cc(/C=N/n2cnnc2)c(C)n1-c1ccc(OCc2ccc(Cl)cc2Cl)cc1	51	61*	64	40*
O=C(NC(=S)Nc1ccc(Br)cn1)c1cccs1	168*	-84	204*	-112
C#CC(=O)N(c1ccc(OC)cc1OC)C(C(=O)NC1CCCC1)c1cccs1 (centres undefined)	29	84*	18	88*
Cc1cc2nc(-c3ccc(SCC(=O)NC(C)C)nc3)[nH]c2cc1C	106	1	128	-30
COCCCNC(=O)Cn1cc(C(C)=O)c2ccccc21	91	12	102	0
O=C(NCCc1ccccc1)c1ccncc1	116	-11	130*	-33
c1ccc(Nc2ncnc3c2oc2ccccc23)cc1	102	0	132*	-35
O=C(Nc1ccccc1N1CCN(C(=O)c2ccccc2)CC1)c1cc(Br)ccc1Cl	115	-13	98	2
O=C(Cn1cnc([N+](=O)[O-])n1)NCc1ccccc1	97	11	100	0
COc1ccc(-c2csc3[nH]c(=S)n(-c4ccccc4)c(=O)c23)cc1OC	93	6	100	0
Cc1ccc(-c2nc(C)c(C(=O)O)s2)cc1	86	26	135*	-40
c1ccc(-c2cnc(-c3cccnc3)o2)cc1	100	4	135*	-38
COc1ccccc1C(=O)Nc1nnc(-c2ccco2)s1	101	4	138*	-41
CCC(=O)c1ccc(OCCn2cnc3ccccc32)cc1	94	12	98	0
COC(=O)c1ccc(CSc2nc3ccc(C)cc3[nH]2)o1	103	-5	100	1
Cc1ccc2nc(Cc3ccc(N)cc3)[nH]c2c1	112	-2	131*	-35
C/C(=N\NC(=O)c1nn(C)cc1Br)c1cccc(NC(=O)c2ccncc2)c1	100	0	141*	-47
CNc1cc([N+](=O)[O-])ccc1N/C=C/C(=O)c1ccc2c(c1)OCO2	135*	-38	135*	-39
Cc1ccc(-c2noc(-c3ccccc3F)n2)cc1	98	11	132*	-35
SMILES	STAT3 activator	STAT3 blocker	STAT1 activator	STAT1 inh
CCn1c(O)c(C2=c3ccccc3=NC2=O)c2cc(Br)ccc21	134*	-35	97	1
CC(=O)Nc1ccc2nc(NC(=O)COc3ccccc3Cl)sc2c1	90	17	130*	-30
Cc1ccc(/C(N)=N/OC(=O)c2cccc(F)c2)cc1	128	-34	137*	-40
COc1ccc(N2C(=O)N(Cc3cccc(F)c3)c3ccccc3S2(=O)=O)cc1	99	6	97	3
Cc1cccc(NC(=O)c2cnc3scc(C)n3c2=O)c1	120	-14	129*	-32
O=c1[nH]c(SCc2ccc(F)cc2Cl)nc2ccccc12	86	22	99	-1
CC1Cc2cc(/C(O)=C3/C(=O)C(=O)N(CCCn4ccnc4)C3c3ccncc3)ccc2O1 (centres undefined)	105	4	97	2
O=C(Cc1cccs1)Nc1cccc(-c2ccc3nncn3n2)c1	94	11	97	2
Cc1ccc(/C=C/C(=O)C2C(=O)c3ccccc3C2=O)cc1	54	60*	69	34
Cc1ccc2cc(CCNC(=O)c3ccco3)c(=O)[nH]c2c1	95	7	128	-30
COc1ccc2nc(N=Nc3ccc(N(C)C)cc3)sc2c1	66	44*	53	53*
COc1ccc(Oc2nccc(-c3ccccc3)c2C#N)cc1	87	18	129*	-32
C=CCn1c(O)c(C=Nc2ccccc2)sc1=S	102	0	129*	-33
